The target of experiment [1] is Thymidylate synthase (Mus musculus, UniProt P07607). Nature of the experiment: Competitive inhibition of purified mouse Ehrlich ascites tumor cell thymidylate synthetase using 5-[3H]-2'-deoxyuridine 5'-phosphate as substrate after 7 mins by double reciprocal plot method. An outline of the steps:
(§1)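 Thymidylate synthetase was purified from E. coli, calf thymus or Ehrlich ascites tumor cells. Inhibition constants came from double-reciprocal plots of velocity against substrate concentration. Each plot used five substrate concentrations and at least two inhibitor concentrations.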

Experiment [2] deals with T1, Thymidylate synthase (Bos taurus, UniProt Q2TA32). The experiment in a line: Noncompetitive inhibition of purified calf thymus thymidylate synthetase using 5-[3H]-2'-deoxyuridine 5'-phosphate as substrate after 7 mins by double reciprocal plot method. A digest of the protocol:
as §1

A short description of experiment [3]: Competitive inhibition of purified Escherichia coli thymidylate synthetase using t5-[3H]-2'-deoxyuridine 5'-phosphate as substrate after 7 mins by double reciprocal plot method. A digest of the protocol: as §1
The target of experiment [4] is T1, Thymidylate synthase. The experiment in a line: Competitive inhibition of purified calf thymus thymidylate synthetase using 5-[3H]-2'-deoxyuridine 5'-phosphate as substrate after 7 mins by double reciprocal plot method. A digest of the protocol: as §1
A short description of experiment [5]: Ratio of Ki for purified mouse Ehrlich ascites tumor cell thymidylate synthetase to Ki for purified calf thymus thymidylate synthetase.

Broadly, the pKi is −log10 of the Ki, conventionally taken in molar units. High values mean a small Ki, low ones a large Ki.

pKi: −log10 of the molar value.

T1 sequence (Q2TA32 whole entry): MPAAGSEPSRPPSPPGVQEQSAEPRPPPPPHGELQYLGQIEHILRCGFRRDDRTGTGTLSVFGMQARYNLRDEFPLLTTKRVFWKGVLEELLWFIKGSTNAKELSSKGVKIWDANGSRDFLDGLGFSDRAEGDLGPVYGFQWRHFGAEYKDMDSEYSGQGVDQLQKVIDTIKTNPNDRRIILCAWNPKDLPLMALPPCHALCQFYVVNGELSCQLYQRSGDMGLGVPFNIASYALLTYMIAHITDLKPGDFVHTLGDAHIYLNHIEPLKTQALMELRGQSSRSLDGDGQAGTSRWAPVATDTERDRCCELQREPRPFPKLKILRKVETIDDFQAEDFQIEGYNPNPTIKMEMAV
Chain of Thymidylate synthase (Mus musculus, UniProt P07607) (P07607 whole entry): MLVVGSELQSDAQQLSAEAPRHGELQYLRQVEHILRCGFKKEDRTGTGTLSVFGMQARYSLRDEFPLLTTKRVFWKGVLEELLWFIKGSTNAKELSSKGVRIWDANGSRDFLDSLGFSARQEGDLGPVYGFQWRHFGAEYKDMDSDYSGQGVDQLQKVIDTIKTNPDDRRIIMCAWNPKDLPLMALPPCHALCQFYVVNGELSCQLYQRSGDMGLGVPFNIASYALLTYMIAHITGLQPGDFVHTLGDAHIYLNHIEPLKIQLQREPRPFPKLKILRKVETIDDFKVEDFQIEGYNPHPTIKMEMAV

In the case of `O=c1[nH]c(=O)n([C@H]2C[C@H](O)[C@@H](COP(=O)(O)O)O2)cc1CN1CCCC1`, the pKi on Thymidylate synthase [1] is 4.57; on Thymidylate synthase [2] it was 4.37; in experiment [3] it was 4.25.
Take `O=c1ccn([C@H]2C[C@H](O)[C@@H](COP(=O)(O)O)O2)c(=O)[nH]1` [DEOXYURIDINE MONOPHOSPHATE]: the pKi at Thymidylate synthase [1] was 5.19; in experiment [3] it was 5.12; at Thymidylate synthase [4] it was 5.10.
Regarding `CN(C)Cc1cn([C@H]2C[C@H](O)[C@@H](COP(=O)(O)O)O2)c(=O)[nH]c1=O`, the pKi was 4.14 on Thymidylate synthase [1], 4.05 in experiment [3] and 3.96 at Thymidylate synthase [4].
Regarding `CN(C)CCNCc1cn([C@H]2C[C@H](O)[C@@H](COP(=O)(O)O)O2)c(=O)[nH]c1=O`, the pKi is 4.85 on Thymidylate synthase [1], 5.22 in experiment [3] and 5.51 on Thymidylate synthase [4]. Also, the Ratio Ki in experiment [5] stood at 4.
